Experimental data gathered from unrelated publications.
Each line is one published result; the experiments were not run side by side. pIC50: −log10 of the molar value.
CDK2 with cyclin E1: Cyclin-dependent kinase 2, with cyclin E1 (CDK2, Homo sapiens, UniProt P24941)

CC(=O)c1cc(O)c2ccccc2c1O — pIC50 (Genome polyprotein, methyltransferase (ZIKV, UniProt A0A024B7W1); enzyme activity, inhibitor, TR-FRET): 4.89
CCCCCCCCCCCCCC(=O)O[C@@H]1[C@@H](C)[C@@]2(O)[C@@H](C=C(CO)C[C@]3(O)C(=O)C(C)=C[C@@H]23)[C@@H]2C(C)(C)[C@]12OC(C)=O — pIC50 (Proteinase-activated receptor 1 (F2R, Homo sapiens, UniProt P25116); calcium signal, antagonist): 8.13
N=C1CCCN1Cc1[nH]c(=O)[nH]c(=O)c1Br — pIC50 (Thymidine phosphorylase (Homo sapiens, UniProt P19971); enzyme activity, inhibitor): 8.57
O=c1cc(-c2ccccc2)oc2c1ccc1occc12 — pIC50 (CDK2 with cyclin E1; enzyme activity, inhibitor, ADP detection): 5.10
C[C@H](N)Cn1ncc2ccc3c(c21)CCCO3 — pIC50 (5-hydroxytryptamine receptor 6 (HTR6, Homo sapiens, UniProt P50406); ligand displacement, radioligand): 4.71
O=c1c(O)c(-c2cc(O)c(O)c(O)c2)oc2cc(O)cc(O)c12 — pIC50 (Genome polyprotein, protease (ZIKV, UniProt A0A024B7W1); enzyme activity, inhibitor, FRET; pH 7): 4.66
CC(C)N(C)[C@@H]1CC[C@H](N2CC[C@H](NC(=O)c3cccc(C(F)(F)F)c3)C2=O)[C@H](CS(=O)(=O)C(C)C)C1 — pIC50 (C-C chemokine receptor type 2 (CCR2, Homo sapiens, UniProt P41597); cell-free assay): 9.52
CCCCCCCCCCCCCCCCOC[C@H](COP(=O)([O-])OCC[N+](C)(C)C)OC(C)=O — pIC50 (Platelet-activating factor receptor (PTAFR, Homo sapiens, UniProt P25105); ligand displacement, radioligand): 9.60
N#Cc1cc(F)cc(NS(=O)(=O)c2ccc(S(=O)(=O)F)c3c2CCCC3)c1 — pIC50 (RALB (Homo sapiens, UniProt P11234, Y82F); cell-free assay, inhibitor, fluorescence): 4.16
COc1cc(NC(=O)C(=O)[C@H](CC(C)C)NC(=O)[C@H](CC(C)C)NC(=O)[C@H](CC(C)C)NC(=O)OCc2ccccc2)cc(OC)c1 — pIC50 (Proteasome component C5/PSMB5, chymotrypsin-like site (Homo sapiens, UniProt P20618+P28074); enzyme activity in cells, inhibitor): 7.60
CC(C)C[C@H]1C(=O)N2CCC[C@H]2[C@]2(O)O[C@](NC(=O)[C@@H]3C=C4c5cccc6[nH]c(Br)c(c56)C[C@H]4N(C)C3)(C(C)C)C(=O)N12 — pIC50 (5-hydroxytryptamine receptor 7 (HTR7, Homo sapiens, UniProt P34969); ligand displacement, radioligand): 6.82
COc1c(-c2ccc3c(c2)OCO3)oc2c(ccc3occc32)c1=O — pIC50 (CDK2 with cyclin E1; enzyme activity, inhibitor, ADP detection): < 4.00
CC(C)C[C@H](NC(=O)[C@H]1O[C@@H]1C(=O)O)C(=O)NCCCCN=C(N)N — pIC50 (Cathepsin B (CTSB, Homo sapiens, UniProt P07858); enzyme activity, inhibitor): 8.40
